Only some compounds are listed: those with a hit (about 2.8% of all), similar ones and a draw of the others.
NPY1 pot ag: NPY-Y1 receptor potentiators or agonists, primary screen, cell-based; NPY-Y1 expressing cells, potentiator/agonist activation; activation, % at 3.6 µM; Neuropeptide Y receptor type 1 (Homo sapiens), P25929; 220,000 compounds, 0.37% hits; in the data active = activation above about 33%, passing the limit was not always enough;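 note: cells stimulated with NPY at EC10 then isoproterenol at EC100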
NPY-Y2 antag: NPY-Y2 receptor antagonists, primary screen, cell-based; Neuropeptide Y receptor type 2 (Homo sapiens), P49146; NPY-Y2 expressing cells, antagonist mode; inhibition, % at 2.7 µM; 140,000 compounds, 0.99% hits
Target sequence (P49146 whole entry, looked up): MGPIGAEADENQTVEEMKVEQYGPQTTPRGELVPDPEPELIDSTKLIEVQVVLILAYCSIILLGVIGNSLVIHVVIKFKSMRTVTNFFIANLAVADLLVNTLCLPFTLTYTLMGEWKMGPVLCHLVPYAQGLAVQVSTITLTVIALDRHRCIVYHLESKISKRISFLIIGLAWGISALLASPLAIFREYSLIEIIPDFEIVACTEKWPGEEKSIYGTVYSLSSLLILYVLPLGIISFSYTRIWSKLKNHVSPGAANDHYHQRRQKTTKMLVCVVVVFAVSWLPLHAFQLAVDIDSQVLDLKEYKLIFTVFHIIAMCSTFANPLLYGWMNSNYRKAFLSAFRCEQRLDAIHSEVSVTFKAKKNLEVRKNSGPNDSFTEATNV
EP2 antag: human EP2 receptor antagonists, primary screen, TR-FRET cAMP, C6 glioma cells. inhibition, % at 25 µM. C6 glioma cells expressing human EP2; cells stimulated with saturating PGE2. AID 1422, 2008. 260,000 compounds, 0.52% hits. Prostaglandin E2 receptor EP2 subtype (Homo sapiens), P43116;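 active = percent inhibition above 40 after rounding to a whole number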;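 note: rat C6 glioma host cells with rolipram phosphodiesterase inhibitor present; the protocol text gives 20 µM as final concentration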
EP2 modulator: EP2 receptor modulators, cAMP readout, primary screen, cell-based, HTRF cAMP, PGE2 stimulation; Prostaglandin E2 receptor EP2 subtype (Homo sapiens), P43116; EP2-expressing cells, cAMP HTRF FRET, PGE2 co-stimulation; induction, % at 25 µM; 260,000 compounds, 0.83% hits; AID 940, 2007;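 active = compounds whose cAMP rise, as percent of the full-agonist control response, exceeds 60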;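 note: rat C6 glioma line stably carrying human EP2 under a CMV promoter; the protocol text gives 20 µM as final concentration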
NPY-Y2 PAM-ag: NPY-Y2 potentiators or agonists, primary screen, cell-based | 220,000 compounds, 0.45% hits | cells expressing NPY-Y2, potentiator/agonist read-out | activation, % at 3.6 µM | AID 1359, 2008 | Neuropeptide Y receptor type 2 (Homo sapiens), P49146; in the data active = activation above about 27%;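 note: cells stimulated with NPY near EC25 plus isoproterenol at EC100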
NPY-Y1 antag: NPY-Y1 receptor antagonists, primary screen, cell-based | HEK293-CNG Y1 cells, membrane potential fluorescence; NPY at EC95, then isoproterenol | 200,000 compounds, 1% hits | Neuropeptide Y receptor type 1 (Homo sapiens), P25929 | inhibition, % at 3.6 µM | AID 1040, 2008;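 active = inhibition above the campaign mean inhibition of all tested compounds plus 3 SD, cut at about 20% in these data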
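Test system – HEK293 Y1/CNG channel cell line · Also added – NPY agonist 25 nM, then isoproterenol 1 µM plus Ro 20-1724 25 µM · Compound dosing – one concentration, 3.6 µM, in 0.4% DMSO · Schedule – compound incubation 1 h at room temperature, readout 45 min post-stimulation · Technique – fluorescence, membrane potential probe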
NPY-Y1 ant conf: NPY-Y1 receptor antagonists, retest of hits, confirmation, HEK293-CNG cells, membrane potential fluorescence, triplicate. 1,200 compounds, 21% hits. inhibition, % at 3.6 µM. shares compounds with NPY-Y1 antag. cAMP; NPY challenge against isoproterenol-raised cAMP; in the data active = inhibition above about 20%
NPY-Y2 antag ct: NPY-Y2 receptor antagonists, selectivity check, confirmation, counter-screen for NPY-Y1 antagonist project, HEK293-CNG cells, membrane potential fluorescence, triplicate. AID 1255, 2008. shares compounds with NPY-Y1 antag. inhibition, % at 3.6 µM. antagonism; cells given NPY, then isoproterenol. 1,200 compounds, 28% hits
A number is an active result; n = inactive; x = no result shown. Cut-off read from the data, not from the text of the source, unless noted: active = inhibition above about 17%; inactive = the rest.

SMILES	NPY1 pot ag	NPY-Y2 antag	EP2 antag	EP2 modulator	NPY-Y2 PAM-ag	NPY-Y1 antag	NPY-Y1 ant conf	NPY-Y2 antag ct
COc1ccc(Cl)cc1NC(=O)CNc1ccccc1CN(C)C1CCCCC1	n	x	n	n	n	29	26	20
CCN(CC)c1ccc(S(=O)(=O)N2CCOCC2)cc1NC(=O)CN1CCc2ccccc2C1	n	x	n	n	n	23	n	n
CC(NC(=O)c1cn(Cc2c(F)cccc2Cl)nn1)c1ccncc1 (centres undefined)	x	x	n	n	x	x	x	x
COC1CCC(C(=O)N2CCC(Cn3nc(-c4cccs4)ccc3=O)CC2)CC1 (centres undefined)	x	x	x	n	x	x	x	x
COC(=O)c1sc(NC(=O)c2cc(OC)cc(OC)c2)c(C#N)c1C	x	x	n	n	x	x	x	x
Cc1ccc(C(=O)Nc2ncc(Cc3ccccc3Cl)s2)o1	x	x	n	n	x	x	x	x
Cc1nc(SCC(=O)Nc2cccc(Cl)c2Cl)[nH]c(=O)c1C	x	x	n	n	x	x	x	x
CCOc1cc(-c2nc3cnccn3c2NCc2ccc3c(c2)OCO3)ccc1O	x	x	x	n	x	x	x	x
CCOC(=O)c1c(C)n(-c2ccc(C)cc2)c2ccc(O)c(CN(C)C)c12	n	x	n	n	n	51	52	55
COc1ccc(NC(=S)N(Cc2cc3cccc(C)c3[nH]c2=O)CC2CCCO2)cc1 (centres undefined)	x	x	n	n	x	x	x	x
COc1ccc(NC(=O)C2CCN(c3nc(C)cc(C)n3)CC2)c(OC)c1	x	x	n	n	x	x	x	x
CCCCN1Cc2cc(C(=O)c3cc(F)ccc3O)cnc2NC1=O	n	n	n	n	n	22	n	n
CCN(CC)S(=O)(=O)c1ccc(Oc2ccc(S(=O)(=O)N(CC)CC)cc2)cc1	n	n	n	n	n	32	21	n
O=C(Cc1cccs1)N(CC1CCCO1)C1(C(=O)NC2CCCC2)CCCCC1 (centres undefined)	n	x	n	n	n	36	n	n
O=C(c1ccc(Cn2cc(Cl)cn2)o1)N1CCCCC1c1nc2ccccc2[nH]1 (centres undefined)	x	x	x	n	x	x	x	x
O=C(NC(N1CCCC1)C(Cl)(Cl)Cl)c1ccccc1 (centres undefined)	n	n	n	n	n	n	x	x
COC(=O)C1CCCN1S(=O)(=O)c1ccc2ccccc2c1 (centres undefined)	n	n	n	n	n	41	57	27
CC1=CC(C)(C)n2c(O)c(N=N)c3cc(C)cc1c32	n	n	n	n	n	23	n	22
Cc1c(C(c2cc3c(cc2Br)OCO3)c2c(C)n(C)n(-c3ccccc3)c2=O)c(=O)n(-c2ccccc2)n1C	n	n	x	n	n	29	n	n
Cc1ccc(C(C)C)c(OCCCN(C)Cc2ccccc2)c1	n	n	n	n	n	32	n	18
COc1ccc(OC)c(/C=c2\sc3nc(-c4cccs4)nn3c2=O)c1	n	n	n	n	n	20	n	n
COc1ccc(CCn2c(SCCN3CCCCC3)nc3ccccc3c2=O)cc1OC	n	x	n	n	n	38	n	18
Cc1ccc2cc3cc(C(=O)NCCCN4CCc5ccccc5C4)oc3nc2c1	n	n	n	n	n	21	n	n
Cc1c(C(=O)OC2CCC(C)CC2)[nH]c2c1C(=O)CCC2 (centres undefined)	n	n	n	n	n	n	x	x
C#CCn1c(=NC(=O)c2ccc(S(=O)(=O)N3CCCc4ccccc43)cc2)sc2cc(S(N)(=O)=O)ccc21	n	n	n	n	n	24	n	31
SMILES	NPY1 pot ag	NPY-Y2 antag	EP2 antag	EP2 modulator	NPY-Y2 PAM-ag	NPY-Y1 antag	NPY-Y1 ant conf	NPY-Y2 antag ct
C=CC[N+](CC)(CC)CCNC(=O)c1c(O)c2ccccc2n(C)c1=O	x	x	n	n	x	x	x	x
O=C(NC(N1CCOCC1)C(Cl)(Cl)Cl)c1ccc(F)cc1 (centres undefined)	n	x	n	n	n	53	n	n
CC(C)C(=O)N1CCC(Cn2nc(-c3ccccc3)ccc2=O)CC1	x	x	x	n	x	x	x	x
Cc1cccn2c(CNC3CCCc4ccccc43)c(C(=O)N3CCCCC3)nc12 (centres undefined)	n	x	n	n	n	24	n	n
O=C(CCCc1ccncc1)N1CCc2c([nH]c3ccc(Cl)cc23)C1	x	x	n	n	x	x	x	x
CCOC(=O)c1c(CSc2ccc(C)cc2)n(C)c2cc(Br)c(O)c(CN(C)C)c12	n	x	n	n	n	75	60	72
CCCCCn1c2c(c(=N)c3ccccc31)CCC2	n	x	n	n	n	x	x	x
C=CCn1c(SCC(=O)Nc2cc(Cl)ccc2C)nnc1-c1ccncc1	x	x	n	n	x	x	x	x
CCNC(=O)c1c(NC(=O)COc2ccc(OC)cc2)sc2c1CCCC2	x	x	n	n	x	x	x	x
COc1ccc(OCC(=O)Nc2ccccc2-c2ccccc2)cc1	n	x	n	n	n	n	x	x
CCN(CC)S(=O)(=O)c1ccc(S(=O)(=O)n2cnc3cc(C)c(C)cc32)cc1	x	x	n	n	x	x	x	x
O=c1c2ccccc2nc(SCCN2CCOCC2)n1CCc1ccccc1	n	x	n	n	n	n	x	x
CCN(CC)C(=O)c1sc(NC(=O)COc2ccc(Cl)cc2Cl)c(C#N)c1C	x	x	n	n	x	x	x	x
Cc1ccc(C(=O)NC2CCc3ccccc3C2=O)cc1 (centres undefined)	n	x	n	n	n	n	x	x
COc1ccc(C2CC(c3ccc4ccccc4c3)=NN2C(=O)CNC2CCCCC2)cc1 (centres undefined)	n	x	n	n	n	30	37	33
O=S(=O)(c1ccc2c(c1)OCCO2)N(Cc1ccc(F)cc1)Cc1nnc(-c2cccs2)o1	n	n	n	n	n	45	n	n
CCOc1cccc2sc(N(CCCN(C)C)C(=O)Cc3ccccc3)nc12	n	x	n	n	n	n	x	x
Cc1ccccc1N/C(SCc1ccc(Cl)cc1)=C(/C#N)C(=O)NCc1ccco1	n	n	n	n	n	34	n	n
CN(Cc1ccccc1)CC(O)COc1ccc(CNCc2ccc(Cl)s2)cc1 (centres undefined)	n	x	n	n	n	29	20	30
CCOc1cc(/C=C2\C(=O)N(CC3CCCO3)C(C)=C2C(=O)OC)ccc1O (centres undefined)	x	x	n	n	x	x	x	x
Cc1[nH]c2ccccc2c1/C=N/NC(=O)c1cccc([N+](=O)[O-])c1	n	x	n	n	n	n	x	x

Bioassay records (PubChem BioAssay)
